Experiment [1] has as its target Histone-lysine N-methyltransferase 2A (Homo sapiens, UniProt Q03164). As to the kind of experiment: Inhibition of GST-tagged human MLL1 (1147 to 1203 residues) expressed in Escherichia coli BL21 cells incubated for 30 mins by fluorescence polarization assay. The method in brief: (§1)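 Competition fluorescence polarization assay. CXXC domain protein is held at 2× its own KD. All domains are expressed and purified by the same method. Standard deviations come from three separate measurements.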

The nature of experiment [2]: Inhibition of GST-tagged human MLL1 Cys1188Ala mutant (1147 to 1203 residues) expressed in Escherichia coli BL21 cells incubated for 30 mins by fluorescence polarization assay.
The target of experiment [3] is Methylcytosine dioxygenase TET3 (Homo sapiens, UniProt O43151). As to the kind of experiment: Inhibition of GST-tagged human TET3 ([…] residues) expressed in Escherichia coli BL21 cell incubated for 30 mins by fluorescence polarization assay. The method in brief: as §1
In general terms: Fluorescence polarisation rises when a labelled molecule tumbles more slowly, as on binding a larger partner.

Experiment [4] has as its target T1, Lysine-specific demethylase 2B (Homo sapiens, UniProt Q8NHM5).
T1 sequence (Q8NHM5 whole entry): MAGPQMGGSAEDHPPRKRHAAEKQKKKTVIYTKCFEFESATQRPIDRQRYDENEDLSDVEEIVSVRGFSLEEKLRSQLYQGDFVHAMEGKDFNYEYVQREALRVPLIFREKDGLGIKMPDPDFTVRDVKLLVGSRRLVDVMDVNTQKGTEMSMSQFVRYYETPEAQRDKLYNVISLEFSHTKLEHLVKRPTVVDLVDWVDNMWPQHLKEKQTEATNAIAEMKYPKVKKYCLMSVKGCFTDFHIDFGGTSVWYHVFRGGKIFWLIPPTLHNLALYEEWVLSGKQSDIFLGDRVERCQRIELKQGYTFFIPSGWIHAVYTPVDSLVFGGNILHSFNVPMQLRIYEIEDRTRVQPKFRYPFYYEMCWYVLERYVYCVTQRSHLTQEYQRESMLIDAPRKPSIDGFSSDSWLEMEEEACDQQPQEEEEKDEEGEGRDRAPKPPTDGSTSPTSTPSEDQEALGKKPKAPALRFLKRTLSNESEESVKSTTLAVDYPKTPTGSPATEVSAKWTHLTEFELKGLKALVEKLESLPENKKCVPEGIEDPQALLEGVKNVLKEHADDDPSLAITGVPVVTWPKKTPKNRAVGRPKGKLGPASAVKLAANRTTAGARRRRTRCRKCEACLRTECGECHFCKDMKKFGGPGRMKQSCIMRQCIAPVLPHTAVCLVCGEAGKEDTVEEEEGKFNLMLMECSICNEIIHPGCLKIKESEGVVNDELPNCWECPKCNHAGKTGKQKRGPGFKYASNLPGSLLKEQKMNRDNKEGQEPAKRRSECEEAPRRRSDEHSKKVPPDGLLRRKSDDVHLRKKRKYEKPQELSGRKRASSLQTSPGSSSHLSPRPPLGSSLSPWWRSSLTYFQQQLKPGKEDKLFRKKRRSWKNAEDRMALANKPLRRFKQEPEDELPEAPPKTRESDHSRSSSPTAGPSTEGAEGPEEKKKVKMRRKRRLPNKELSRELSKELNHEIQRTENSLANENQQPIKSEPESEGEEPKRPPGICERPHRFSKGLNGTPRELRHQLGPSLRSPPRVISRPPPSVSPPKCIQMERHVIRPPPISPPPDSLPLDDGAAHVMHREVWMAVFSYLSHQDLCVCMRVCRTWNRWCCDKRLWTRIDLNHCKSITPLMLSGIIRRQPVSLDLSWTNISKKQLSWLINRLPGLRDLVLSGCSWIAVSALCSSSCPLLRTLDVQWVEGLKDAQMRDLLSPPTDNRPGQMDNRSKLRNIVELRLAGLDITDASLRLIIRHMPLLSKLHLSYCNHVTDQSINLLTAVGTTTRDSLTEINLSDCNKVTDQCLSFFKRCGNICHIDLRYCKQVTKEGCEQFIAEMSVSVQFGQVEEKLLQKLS
As to the kind of experiment: Inhibition of GST-tagged human KDM2B (604 to 660 residues) expressed in Escherichia coli BL21 cells incubated for 30 mins by fluorescence polarization assay. The gist of the method:
as §1

Experiment [5] addresses T2, F-box/LRR-repeat protein 19 (Homo sapiens, UniProt Q6PCT2).
T2 sequence (Q6PCT2 whole entry): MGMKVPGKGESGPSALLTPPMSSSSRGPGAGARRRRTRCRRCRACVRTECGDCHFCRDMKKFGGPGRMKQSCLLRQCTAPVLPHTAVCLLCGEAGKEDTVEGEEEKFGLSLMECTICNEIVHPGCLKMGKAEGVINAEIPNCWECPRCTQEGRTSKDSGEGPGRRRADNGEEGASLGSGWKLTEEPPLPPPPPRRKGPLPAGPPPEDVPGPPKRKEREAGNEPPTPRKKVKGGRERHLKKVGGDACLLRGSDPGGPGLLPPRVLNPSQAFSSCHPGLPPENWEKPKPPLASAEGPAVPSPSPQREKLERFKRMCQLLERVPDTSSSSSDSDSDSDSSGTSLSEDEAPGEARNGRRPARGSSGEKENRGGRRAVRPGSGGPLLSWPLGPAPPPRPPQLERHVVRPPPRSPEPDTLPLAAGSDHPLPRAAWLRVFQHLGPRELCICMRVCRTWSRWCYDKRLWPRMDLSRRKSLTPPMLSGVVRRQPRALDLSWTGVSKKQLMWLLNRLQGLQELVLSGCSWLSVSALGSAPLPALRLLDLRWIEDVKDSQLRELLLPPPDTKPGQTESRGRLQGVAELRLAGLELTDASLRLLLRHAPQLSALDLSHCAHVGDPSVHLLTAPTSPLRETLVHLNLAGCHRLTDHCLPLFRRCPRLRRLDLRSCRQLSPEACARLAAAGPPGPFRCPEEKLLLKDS
As to the kind of experiment: Inhibition of GST-tagged human FBXL19 (31 to 86 residues) expressed in Escherichia coli BL21 cells incubated for 30 mins by fluorescence polarization assay. The gist of the method: as §1

Experiment [6] deals with T3, CXXC-type zinc finger protein 5 (Homo sapiens, UniProt Q7LFL8).
T3 sequence (Q7LFL8 whole entry): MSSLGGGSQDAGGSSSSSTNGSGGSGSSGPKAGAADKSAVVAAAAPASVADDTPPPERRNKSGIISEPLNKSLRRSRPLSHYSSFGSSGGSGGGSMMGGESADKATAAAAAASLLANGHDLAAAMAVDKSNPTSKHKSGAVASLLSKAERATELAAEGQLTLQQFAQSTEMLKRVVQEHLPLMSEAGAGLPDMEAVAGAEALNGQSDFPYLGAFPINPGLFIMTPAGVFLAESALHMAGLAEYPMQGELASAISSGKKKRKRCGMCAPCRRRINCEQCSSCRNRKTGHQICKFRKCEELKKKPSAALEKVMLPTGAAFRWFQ
As to the kind of experiment: Inhibition of GST-tagged human CXXC5 (255 to 305 residues) expressed in Escherichia coli BL21 cells incubated for 30 mins by fluorescence polarization assay. The gist of the method: as §1

Histone-lysine N-methyltransferase 2A, sequence (Q03164 1-2718 limits assumed): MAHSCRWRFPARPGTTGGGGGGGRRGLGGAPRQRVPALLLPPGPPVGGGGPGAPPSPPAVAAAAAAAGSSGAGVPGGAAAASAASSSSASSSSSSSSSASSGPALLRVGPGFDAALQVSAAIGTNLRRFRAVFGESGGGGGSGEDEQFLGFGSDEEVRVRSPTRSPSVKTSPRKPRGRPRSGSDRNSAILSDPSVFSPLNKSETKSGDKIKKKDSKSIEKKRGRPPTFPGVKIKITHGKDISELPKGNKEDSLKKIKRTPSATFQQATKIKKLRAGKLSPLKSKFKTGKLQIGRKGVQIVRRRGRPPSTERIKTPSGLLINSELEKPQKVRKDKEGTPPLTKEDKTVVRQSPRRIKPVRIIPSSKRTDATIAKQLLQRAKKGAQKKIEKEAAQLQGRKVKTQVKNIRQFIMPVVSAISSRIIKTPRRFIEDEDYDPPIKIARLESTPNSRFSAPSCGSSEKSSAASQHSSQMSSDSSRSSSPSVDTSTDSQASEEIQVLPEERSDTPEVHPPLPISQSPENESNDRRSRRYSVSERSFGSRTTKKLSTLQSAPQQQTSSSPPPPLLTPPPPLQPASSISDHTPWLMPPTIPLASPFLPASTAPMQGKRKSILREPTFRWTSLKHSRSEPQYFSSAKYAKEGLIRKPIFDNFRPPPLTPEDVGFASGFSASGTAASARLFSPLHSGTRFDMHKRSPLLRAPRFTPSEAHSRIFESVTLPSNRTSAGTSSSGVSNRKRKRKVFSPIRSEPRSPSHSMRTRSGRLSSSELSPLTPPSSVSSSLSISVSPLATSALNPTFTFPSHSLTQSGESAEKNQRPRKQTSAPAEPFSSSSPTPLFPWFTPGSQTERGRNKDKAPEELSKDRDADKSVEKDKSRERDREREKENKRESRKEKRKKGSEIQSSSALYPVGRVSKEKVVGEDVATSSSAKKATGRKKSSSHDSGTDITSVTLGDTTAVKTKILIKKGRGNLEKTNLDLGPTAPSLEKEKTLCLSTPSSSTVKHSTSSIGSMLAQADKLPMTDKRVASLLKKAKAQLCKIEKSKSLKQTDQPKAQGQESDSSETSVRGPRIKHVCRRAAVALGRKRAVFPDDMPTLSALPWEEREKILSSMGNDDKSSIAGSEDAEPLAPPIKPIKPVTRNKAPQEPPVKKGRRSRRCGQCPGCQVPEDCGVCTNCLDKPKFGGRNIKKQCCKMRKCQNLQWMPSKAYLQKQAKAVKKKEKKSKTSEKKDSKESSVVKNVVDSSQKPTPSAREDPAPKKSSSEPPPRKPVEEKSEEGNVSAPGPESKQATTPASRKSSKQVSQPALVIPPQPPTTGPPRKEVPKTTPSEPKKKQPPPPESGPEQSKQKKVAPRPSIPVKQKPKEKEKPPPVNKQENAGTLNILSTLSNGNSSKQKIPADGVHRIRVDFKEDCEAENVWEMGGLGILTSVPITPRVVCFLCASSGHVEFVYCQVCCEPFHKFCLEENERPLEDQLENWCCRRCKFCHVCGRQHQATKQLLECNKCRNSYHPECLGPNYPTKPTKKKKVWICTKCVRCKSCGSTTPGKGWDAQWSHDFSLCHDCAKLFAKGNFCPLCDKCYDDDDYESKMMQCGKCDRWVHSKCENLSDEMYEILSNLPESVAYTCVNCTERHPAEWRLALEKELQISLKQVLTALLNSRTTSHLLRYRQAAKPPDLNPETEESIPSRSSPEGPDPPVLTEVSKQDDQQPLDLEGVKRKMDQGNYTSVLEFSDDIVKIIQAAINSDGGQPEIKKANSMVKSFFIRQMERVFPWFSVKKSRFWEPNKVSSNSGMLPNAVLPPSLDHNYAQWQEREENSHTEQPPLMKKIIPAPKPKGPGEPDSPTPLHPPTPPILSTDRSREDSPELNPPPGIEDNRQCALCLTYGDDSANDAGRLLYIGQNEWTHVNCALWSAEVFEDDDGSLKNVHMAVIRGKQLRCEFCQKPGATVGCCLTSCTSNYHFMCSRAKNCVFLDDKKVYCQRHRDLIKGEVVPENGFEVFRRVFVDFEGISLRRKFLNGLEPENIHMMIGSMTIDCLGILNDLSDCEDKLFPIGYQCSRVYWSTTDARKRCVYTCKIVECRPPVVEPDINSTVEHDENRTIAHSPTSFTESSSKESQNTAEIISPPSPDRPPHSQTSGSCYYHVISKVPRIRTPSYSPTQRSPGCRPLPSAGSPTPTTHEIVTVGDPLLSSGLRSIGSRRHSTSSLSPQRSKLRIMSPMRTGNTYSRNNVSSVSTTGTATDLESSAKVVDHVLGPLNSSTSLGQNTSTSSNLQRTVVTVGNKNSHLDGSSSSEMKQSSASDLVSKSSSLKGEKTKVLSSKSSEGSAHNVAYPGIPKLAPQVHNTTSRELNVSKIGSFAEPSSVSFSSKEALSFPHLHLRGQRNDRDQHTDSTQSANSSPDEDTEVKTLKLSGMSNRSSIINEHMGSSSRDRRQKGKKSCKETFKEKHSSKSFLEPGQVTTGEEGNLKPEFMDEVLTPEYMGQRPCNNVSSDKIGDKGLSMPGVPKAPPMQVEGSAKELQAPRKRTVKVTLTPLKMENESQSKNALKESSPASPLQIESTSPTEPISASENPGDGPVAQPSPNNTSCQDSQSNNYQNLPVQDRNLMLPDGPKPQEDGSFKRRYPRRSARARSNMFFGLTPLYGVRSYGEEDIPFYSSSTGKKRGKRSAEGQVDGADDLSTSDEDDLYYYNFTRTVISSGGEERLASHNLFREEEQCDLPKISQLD
Histone-lysine N-methyltransferase 2A, sequence (Q03164 2719-3969 limits assumed): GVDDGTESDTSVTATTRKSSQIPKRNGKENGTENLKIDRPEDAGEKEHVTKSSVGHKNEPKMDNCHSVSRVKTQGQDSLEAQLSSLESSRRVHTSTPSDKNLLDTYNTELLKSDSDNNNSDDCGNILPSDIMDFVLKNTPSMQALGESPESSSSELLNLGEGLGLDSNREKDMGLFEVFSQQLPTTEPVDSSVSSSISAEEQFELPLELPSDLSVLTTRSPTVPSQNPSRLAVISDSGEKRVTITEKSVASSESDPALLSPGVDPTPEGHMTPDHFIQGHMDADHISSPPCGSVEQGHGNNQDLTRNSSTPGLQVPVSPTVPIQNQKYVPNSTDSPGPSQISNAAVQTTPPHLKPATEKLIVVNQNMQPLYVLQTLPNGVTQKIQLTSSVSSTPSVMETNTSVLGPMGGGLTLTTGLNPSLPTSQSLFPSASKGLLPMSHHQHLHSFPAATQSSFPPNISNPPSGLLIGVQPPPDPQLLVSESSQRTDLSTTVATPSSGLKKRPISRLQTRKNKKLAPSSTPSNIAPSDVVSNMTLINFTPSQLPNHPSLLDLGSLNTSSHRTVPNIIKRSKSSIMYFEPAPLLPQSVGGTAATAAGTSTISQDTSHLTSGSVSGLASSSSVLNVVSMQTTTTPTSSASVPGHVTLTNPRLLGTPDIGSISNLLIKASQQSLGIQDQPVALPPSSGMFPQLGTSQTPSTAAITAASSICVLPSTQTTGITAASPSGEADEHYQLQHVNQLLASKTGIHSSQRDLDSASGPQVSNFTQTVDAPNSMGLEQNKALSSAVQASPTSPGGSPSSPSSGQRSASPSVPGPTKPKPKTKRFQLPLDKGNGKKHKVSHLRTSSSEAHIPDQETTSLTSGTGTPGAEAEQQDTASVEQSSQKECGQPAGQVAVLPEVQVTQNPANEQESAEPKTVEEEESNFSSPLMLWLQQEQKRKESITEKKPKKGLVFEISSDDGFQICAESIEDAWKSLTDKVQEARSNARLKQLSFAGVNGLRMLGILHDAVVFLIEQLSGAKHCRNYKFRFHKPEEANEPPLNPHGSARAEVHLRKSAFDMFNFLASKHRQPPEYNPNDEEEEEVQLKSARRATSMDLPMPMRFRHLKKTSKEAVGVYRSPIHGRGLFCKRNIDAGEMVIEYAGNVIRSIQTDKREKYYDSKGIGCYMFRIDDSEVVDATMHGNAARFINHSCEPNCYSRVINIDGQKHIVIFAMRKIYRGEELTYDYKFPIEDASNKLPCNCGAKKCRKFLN

As a reminder, the IC50 is the point on the concentration scale where inhibition reaches its midpoint. A low value points to inhibition by little substance. Consider `C=CC(=O)N1CCC(C(=O)O)(c2ccccc2)CC1`, for which the IC50 in experiment [1] came to 7.1 µM; in experiment [2], 3.6 µM; in experiment [3] it was 5.1 µM; in experiment [4], 6.4 µM; in experiment [5], 1.8 µM; in experiment [6], 4.8 µM.
For the compound `C=CC(=O)N1CCC(C(=O)O)(c2ccc(OCC)cc2)CC1`, the IC50 in experiment [1] stood at 3.3 µM; in experiment [2], 15.4 µM; in experiment [3], 5.8 µM; in experiment [4], 3.6 µM; in experiment [5] it was 2.4 µM; in experiment [6], 16.2 µM.
On to `C=CC(=O)N1CCC(C(=O)O)(c2ccc(OC)cc2)CC1`, for which the IC50 in experiment [1] worked out at 43 µM; in experiment [2] it was 51 µM; in experiment [3], 30 µM; in experiment [4], 53 µM; in experiment [5], 17 µM; in experiment [6], 47 µM.
In the case of `C=CC(=O)N1CCC(C(=O)NS(=O)(=O)c2ccccc2)(c2ccccc2)CC1`, the IC50 was determined as 46 µM in experiment [1]; 52 µM in experiment [2]; 33 µM in experiment [3]; 35 µM in experiment [4]; 21.7 µM in experiment [5]; 53 µM in experiment [6].
As to `C=CC(=O)N1CCC(c2ccc(OC)cc2)(c2nnn[nH]2)CC1`, the IC50 is 15 µM in experiment [1]; 59 µM in experiment [2]; 15.5 µM in experiment [3]; 32 µM in experiment [4]; 8.9 µM in experiment [5]; 56 µM in experiment [6].
Turning to `C=CC(=O)N1CCC(c2ccccc2)(c2nnn[nH]2)CC1`, the IC50 was 4.9 µM in experiment [1]; 20 µM in experiment [2]; 5.5 µM in experiment [3]; 8.3 µM in experiment [4]; 3.1 µM in experiment [5]; 28 µM in experiment [6].
As to `C=CC(=O)N1CCC(C(=O)O)(c2ccc(Cl)cc2)CC1`, the IC50 in experiment [1] came out at 41 µM; in experiment [2] it was 108 µM; in experiment [3] it was 48 µM; in experiment [4], 53 µM; in experiment [5] it was 31 µM; in experiment [6], 53 µM.
For `C=CC(=O)N1CCC(c2cccc(OCC)c2)(c2nnn[nH]2)CC1`, the IC50 in experiment [1] stood at 7.7 µM; in experiment [2], 43 µM; in experiment [3], 7 µM; in experiment [4], 9.4 µM; in experiment [5], 2.6 µM; in experiment [6], 40 µM.
As to `C=CC(=O)N1CCC(c2ccc(OCC)cc2)(c2nnn[nH]2)CC1`, the concentration for half-maximal inhibition (IC50) in experiment [1] came to 22 µM; in experiment [2], 104 µM; in experiment [3] it was 21 µM; in experiment [4], 30 µM; in experiment [5], 10.9 µM; in experiment [6], 131 µM.

(Values after ChEMBL document CHEMBL5120972, “Small-Molecule Inhibitors of the MLL1 CXXC Domain, an Epigenetic Reader of DNA Methylation” (ACS Med Chem Lett, 2022).)
